Test results from publication PMC10786240 (Antiviral research, 2019).

Tests used:
[1] = system: HeLa cells; assay: 48 h cytotoxicity assay; format: cell-based; settings: 48 h; compound at 10,000 nM with OSW-1
[2] = system: N-terminal OSBP FFAT domain with VAP-A; settings: BiMC assay; cited from earlier work
[3] = system: OSBP localization in HCT-116 cells; assay: immunofluorescence imaging of endogenous OSBP localization; format: cell-based
[4] = system: HCT-116 cells; assay: Trypan Blue cell viability assay; format: cell-based; settings: 24 h, OSW-1 1 nM, ITZ, THEV, TTP 10,000 nM, each alone
[5] = system: OSBP; settings: in vitro; cited from earlier work
[6] = biological target: T1, human ORP4 (Homo sapiens, UniProt Q969R2); assay: 96-well [3H]-25-OHC competitive binding assay, ORP4; settings: compound at 10,000 nM; 20 nM 3H-25-OHC
T1 sequence (Q969R2 1-916): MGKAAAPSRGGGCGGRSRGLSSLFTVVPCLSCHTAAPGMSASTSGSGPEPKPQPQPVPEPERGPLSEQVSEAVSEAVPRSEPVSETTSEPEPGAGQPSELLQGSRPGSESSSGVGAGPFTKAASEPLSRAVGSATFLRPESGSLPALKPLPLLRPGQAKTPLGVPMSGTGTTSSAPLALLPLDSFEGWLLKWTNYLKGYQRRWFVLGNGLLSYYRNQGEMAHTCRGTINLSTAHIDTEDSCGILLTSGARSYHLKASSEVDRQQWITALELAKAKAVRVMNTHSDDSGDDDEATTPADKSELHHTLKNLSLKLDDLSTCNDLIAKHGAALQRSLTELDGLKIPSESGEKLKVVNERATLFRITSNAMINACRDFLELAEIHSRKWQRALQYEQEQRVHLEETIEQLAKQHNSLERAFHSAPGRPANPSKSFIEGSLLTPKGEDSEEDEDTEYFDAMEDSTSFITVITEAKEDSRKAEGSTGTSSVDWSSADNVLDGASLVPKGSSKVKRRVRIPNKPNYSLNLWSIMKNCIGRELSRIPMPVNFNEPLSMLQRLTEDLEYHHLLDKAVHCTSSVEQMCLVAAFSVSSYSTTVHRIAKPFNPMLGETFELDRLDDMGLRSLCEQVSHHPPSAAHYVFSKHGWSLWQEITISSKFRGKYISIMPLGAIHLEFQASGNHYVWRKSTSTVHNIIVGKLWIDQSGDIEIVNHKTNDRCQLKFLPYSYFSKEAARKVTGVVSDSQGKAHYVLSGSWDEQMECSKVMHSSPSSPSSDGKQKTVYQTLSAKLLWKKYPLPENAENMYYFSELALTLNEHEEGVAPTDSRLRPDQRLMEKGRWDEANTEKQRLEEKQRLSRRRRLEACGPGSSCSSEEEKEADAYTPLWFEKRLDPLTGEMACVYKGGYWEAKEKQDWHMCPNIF
In short: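 Inhibition of 20 nM [3H]-25-OHC binding to human ORP4 overexpressed in […] cell lysate, run in 96-well competitive format; […].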

[7] = system: immortalized cell lines; assay: 48 h assay for cell metabolic activity; format: cell-based; settings: at <10,000 nM concentrations, Fig. 4B, Supp. Fig. 1
[8] = biological target: T2, human OSBP (Homo sapiens, UniProt P22059); assay: 96-well [3H]-25-OHC competitive binding assay, OSBP; settings: compound at 10,000 nM; 20 nM 3H-25-OHC
T2 sequence (P22059 1-807): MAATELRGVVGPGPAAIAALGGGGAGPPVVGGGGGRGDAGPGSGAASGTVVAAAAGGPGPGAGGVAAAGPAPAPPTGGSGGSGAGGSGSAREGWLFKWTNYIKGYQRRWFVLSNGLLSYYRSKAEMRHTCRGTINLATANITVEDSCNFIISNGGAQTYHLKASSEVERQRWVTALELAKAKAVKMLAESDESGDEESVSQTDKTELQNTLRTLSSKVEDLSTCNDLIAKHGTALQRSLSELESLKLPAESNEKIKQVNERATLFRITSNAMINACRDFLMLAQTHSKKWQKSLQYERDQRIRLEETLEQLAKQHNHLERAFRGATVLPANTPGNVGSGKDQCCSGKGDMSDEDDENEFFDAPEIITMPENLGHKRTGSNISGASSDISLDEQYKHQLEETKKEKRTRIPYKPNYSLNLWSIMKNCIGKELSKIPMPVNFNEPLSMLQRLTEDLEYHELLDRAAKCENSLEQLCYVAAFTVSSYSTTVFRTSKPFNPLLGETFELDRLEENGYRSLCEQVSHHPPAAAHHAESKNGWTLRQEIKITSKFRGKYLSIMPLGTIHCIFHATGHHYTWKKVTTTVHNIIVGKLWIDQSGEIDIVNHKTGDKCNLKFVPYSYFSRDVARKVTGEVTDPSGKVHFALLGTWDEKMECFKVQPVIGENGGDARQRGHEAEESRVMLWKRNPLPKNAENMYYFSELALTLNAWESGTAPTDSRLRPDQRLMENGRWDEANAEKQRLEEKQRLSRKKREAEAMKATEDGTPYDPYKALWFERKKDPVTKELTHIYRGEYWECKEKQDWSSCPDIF

[9] = system: OSBP levels in HCT-116 and HEK293 cells; assay: OSBP expression in cells upon 24 h compound treatment; format: cell-based, human
In short: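 HCT-116 (McCoy's 5A, 10% serum, 1% penicillin-streptomycin) or HEK293 cells seeded 5×10^5 per well, 20 h at 37 °C. Compound diluted from stock in complete medium, alone or with 1 nM OSW-1 co-treatment, for 24 h; DMSO vehicle control. Lysates immunoblotted for OSBP (A-5 antibody), β-actin as loading reference. Bands averaged over independent experiments.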

In the case of `C[C@@H](NC(=O)c1cccc(-c2cnc(-c3cc4ccccc4cn3)[nH]2)c1)c1ccc(F)cc1` [TTP], the “effect of co-administration on antiproliferative OSW-1 activity, HeLa” value [1] is given as “does not significantly affect the antiproliferative OSW-1 activity”, the “inhibition of OSBP FFAT domain interaction with VAP-A” value [2] is given as “Neither ITZ (3) or TTP (5) substantially inhibited” and the “OSBP cellular localization on co-administration with OSW-1” value ([3]; 24 h, 10,000 nM compound with 1 nM OSW-1) is given as “low expression of OSBP with a pattern not consistent with the OSW-1 alone or TTP alone treatment”. For the same compound, the OSBP cellular localization ([3]; 24 h, OSW-1 1 nM, 25-OHC, ITZ, TTP, THEV 10,000 nM, Golgi marker TGN46) was “induces a tight colocalization of OSBP with the Golgi marker with a perinuclear pattern close to the vehicle (DMSO) treated cell”, the “effect on cell population (cell counting after Trypan blue staining)” value [4] was “does not affect the cell population” and the “inhibition of OSBP cholesterol transport between vesicles” value [5] was “shown to inhibit the ability of OSBP to transport cholesterol between vesicles”. For the same compound, the “inhibition of 25-OHC binding to ORP4” value [6] was “no 25-OHC inhibition binding”, the antiproliferative activity [7] was “no antiproliferative activity” and the “inhibition of 25-OHC binding to OSBP” value [8] was “no 25-OHC inhibition binding”. For the same compound, the “effect of co-administration on OSW-1-induced reduction of OSBP levels” value ([9]; 10,000 nM compound with 1 nM OSW-1, HEK293 and HCT116) was “has no effect on OSBP levels” and the “effect on OSBP cellular levels” value ([9]; OSW-1 1 nM, Taxol 10 nM, ITZ, THEV, TTP 10,000 nM, HEK293 and HCT-116) was “do not reduce OSBP levels”.
